Reference: ChEMBL document CHEMBL5380846, “2-Aminobenzoxazole Derivatives as Potent Inhibitors of the Sphingosine-1-Phosphate Transporter Spinster Homolog 2 (Spns2)” (J Med Chem, 2023)
Active and inactive are the calls of the source. No cut-off for these calls is given here.

What follows are compounds tested on Mus musculus (assay: Decrease in plasma S1P level in mouse C57BL/6j at 10 mg/kg, ip measured after 4 hrs by LC-MS/MS analysis). Conditions: not given.
Assay type: functional, organism-based
Procedure, shortened: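 Female C57BL/6j mice were injected IP at 10 mg/Kg, or with vehicle (PEG400/ethanol/solutol/water). Plasma was taken 4 h post dose. S1P was quantified by LC-MS/MS after TCA precipitation with a d7-S1P internal standard and methanol extraction. Comparison was by t-test.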

| SMILES | Activity |
| --- | --- |
| CCCCCCCCCCc1ccc2oc(NC[C@H]3CCNC3)nc2c1 | inactive |

The compounds below were run on Mus musculus (assay: Decrease in circulating lymphocyte count in mouse C57BL/6j blood at 10 mg/kg, ip […]). Conditions: not given.

| SMILES | Activity |
| --- | --- |
| CCCCCCCCCCc1ccc2oc(NC[C@H]3CCNC3)nc2c1 | Active |

The compounds below were run against T1, Sphingosine-1-phosphate transporter SPNS2 (Mus musculus) (UniProt Q91VM4) (assay: Inhibition of mouse Spns2 expressed in Hela cells assessed as S1P release at 1 uM incubated for 18 to 20 hrs by LC-MS/MS analysis relative to control). Conditions: time 18-20 hrs.
T1 sequence (whole entry): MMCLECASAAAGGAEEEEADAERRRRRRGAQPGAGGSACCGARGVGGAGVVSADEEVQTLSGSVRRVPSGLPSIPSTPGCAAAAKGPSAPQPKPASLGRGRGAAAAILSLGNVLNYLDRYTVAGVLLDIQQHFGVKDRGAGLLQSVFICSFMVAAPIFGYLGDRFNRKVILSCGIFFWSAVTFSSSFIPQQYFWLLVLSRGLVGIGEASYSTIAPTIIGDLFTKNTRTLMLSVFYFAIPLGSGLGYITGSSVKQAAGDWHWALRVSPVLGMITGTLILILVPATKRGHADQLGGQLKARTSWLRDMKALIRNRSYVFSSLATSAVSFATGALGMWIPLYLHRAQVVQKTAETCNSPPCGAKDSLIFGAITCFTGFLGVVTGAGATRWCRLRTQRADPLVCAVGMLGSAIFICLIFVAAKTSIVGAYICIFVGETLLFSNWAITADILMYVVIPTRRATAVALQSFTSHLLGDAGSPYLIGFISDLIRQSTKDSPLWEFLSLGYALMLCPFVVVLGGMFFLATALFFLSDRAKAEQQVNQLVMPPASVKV
Assay type: cell-based
Procedure, shortened: (§1)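 HeLa cells stably transfected (G418 selection) with mouse Spns2, grown to near confluence. Medium was replaced with RPMI 1640 containing 0.2% fatty acid-free BSA, 1 mM 4-deoxypyridoxine, 2 mM NaF and 0.2 mM Na3VO4. Compound was added to duplicate wells (0-2 μM) for 18–20 h. Medium S1P was measured by LC-MS/MS against d7-S1P and expressed as % inhibition versus no-inhibitor control.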

| SMILES | inhibition |
| --- | --- |
| CCCCCCCCCCc1ccc2oc(N3CCNCC3)nc2c1 | 18% |
| CCCCCCCCCCc1ccc(-c2noc(CCCN)n2)cc1 | 44% |
| CCCCCCCCCCc1ccc2oc(N3CC[C@@H](N)C3)nc2c1 | 4% |
| CCCCCCCCCCc1ccc2oc(N(C)CCN)nc2c1 | 0% |
| CCCCCCCCCCc1ccc2oc(CCCN)nc2c1 | 40% |
| CCCCCCCCCCc1ccc2oc(CCCCN)nc2c1 | 0% |
| CCCCCCCCCCc1ccc2oc(NCCCCN)nc2c1 | 32% |
| CCCCCCCCCCc1ccc2oc(NCCN)nc2c1 | 16% |
| CCCCCCCCCCc1ccc2oc(NC[C@H]3CCCN3)nc2c1 | 0% |
| CCCCCCCCCCc1ccc2oc(N3CC[C@H](N)C3)nc2c1 | 1% |
| CCCCCCCCCCc1ccc2oc(NCCCN)nc2c1 | 15% |
| CCCCCCCCCCc1ccc2oc(N(CCN)CCN)nc2c1 | 25% |
| CCCCCCCCCCc1ccc2oc(NC3CNC3)nc2c1 | 20% |
| CCCCCCCCCCc1ccc2oc(NC3CCNCC3)nc2c1 | 54% |
| CCCCCCCCCCc1ccc2oc(CCCCCN)nc2c1 | 25% |
| CCCCCCCCCCc1ccc2oc(CCN)nc2c1 | 5% |
| CCCCCCCCCCc1ccc2oc(NCCCCCN)nc2c1 | 35% |

Continued, values first:

| inhibition | SMILES |
| --- | --- |
| 2% | CCCCCCCCCCc1ccc2oc(NC[C@H]3CCCNC3)nc2c1 |
| 47% | CCCCCCCCCCc1ccc2oc(N[C@@H]3CCNC3)nc2c1 |
| 63% | CCCCCCCCCCc1ccc2oc(N[C@@H]3CCCNC3)nc2c1 |
| 6% | CCCCCCCCCCc1ccc2oc(NC[C@@H]3CCCN3)nc2c1 |
| 14% | CCCCCCCCCCc1ccc2oc(NCC3CCNCC3)nc2c1 |
| 75% | CCCCCCCCCCc1ccc2oc(N[C@H]3CCNC3)nc2c1 |
| 32% | CCCCCCCCCCc1ccc2oc(NC[C@@H]3CCCNC3)nc2c1 |
| 50% | CCCCCCCCCCc1ccc2oc(N[C@H]3CCCNC3)nc2c1 |
| 50% | CCCCCCCCCCc1ccc2oc(NC[C@@H]3CCNC3)nc2c1 |
| 87% | CCCCCCCCCCc1ccc2oc(NC[C@H]3CCNC3)nc2c1 |

The compounds below were run against T1, Sphingosine-1-phosphate transporter SPNS2 (Mus musculus) (assay: Inhibition of mouse Spns2 expressed in Hela cells assessed as S1P release at 0.3 uM incubated for 18 to 20 hrs by LC-MS/MS analysis relative to control). Conditions: time 18-20 hrs.
Assay type: cell-based
Procedure, shortened: as §1

| SMILES | inhibition |
| --- | --- |
| CCCCCCCCCCc1ccc(-c2noc(CCCN)n2)cc1 | 30% |
| CCCCCCCCCCc1ccc2[nH]c(NC[C@H]3CCNC3)nc2c1 | 34% |

The next lines start with the values.

| inhibition | SMILES |
| --- | --- |
| 36% | CCCCCCCCCCCCc1ccc2oc(NC[C@H]3CCNC3)nc2c1 |
| 42% | CCCCCCCCc1ccc2oc(NC[C@H]3CCNC3)nc2c1 |
| 77% | CCCCCCCCCc1ccc2oc(NC[C@H]3CCNC3)nc2c1 |
| 52% | CCCCCCCCCCCc1ccc2oc(NC[C@H]3CCNC3)nc2c1 |
| 56% | CCCCCCCCCCc1ccc2oc(NC[C@H]3CCNC3)nc2c1 |
